Active and inactive are the calls of the source. No cut-off for these calls is given here.

Assay [1] relates to CHO. The assay is described as follows: Selectivity ratio of Ke for human delta opioid receptor expressed in CHO cell membrane to Ke for human kappa opioid receptor expressed in CHO cell membrane. It is filed as cell-based.
Assay [2] addresses Kappa-type opioid receptor (Homo sapiens) (UniProt P41145). The assay is described as follows: Antagonist activity at human kappa opioid receptor expressed in CHO cell membrane assessed as inhibition of U69,593-induced [35S]GTPgammaS binding after 1 hr by scintillation counting method. In kind it is functional, cell membranes. The gist of the method:
(§1)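 Antagonist Ke values were obtained from [35S]GTPγS binding at each opioid receptor. Each value is the mean ± SEM of at least three independent experiments, and each experiment was run in duplicate.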

For assay [3] the target is unchanged. The assay is described as follows: Intrinsic activity at human kappa opioid receptor expressed in CHO cell membrane assessed as increase in [35S]GTPgammaS binding at 10 uM after 1 hr by scintillation counting method. It is filed as functional, cell membranes. (GTPγS is a poorly hydrolysed GTP analogue; its binding reports G protein activation.)
In assay [4] the target is Delta-type opioid receptor (Homo sapiens) (UniProt P41143). The assay is described as follows: Intrinsic activity at human delta opioid receptor expressed in CHO cell membrane assessed as increase in [35S]GTPgammaS binding at 10 uM after 1 hr by scintillation counting method. It is filed as functional, cell membranes.
Chain of Delta-type opioid receptor (Homo sapiens) (P41143 whole entry): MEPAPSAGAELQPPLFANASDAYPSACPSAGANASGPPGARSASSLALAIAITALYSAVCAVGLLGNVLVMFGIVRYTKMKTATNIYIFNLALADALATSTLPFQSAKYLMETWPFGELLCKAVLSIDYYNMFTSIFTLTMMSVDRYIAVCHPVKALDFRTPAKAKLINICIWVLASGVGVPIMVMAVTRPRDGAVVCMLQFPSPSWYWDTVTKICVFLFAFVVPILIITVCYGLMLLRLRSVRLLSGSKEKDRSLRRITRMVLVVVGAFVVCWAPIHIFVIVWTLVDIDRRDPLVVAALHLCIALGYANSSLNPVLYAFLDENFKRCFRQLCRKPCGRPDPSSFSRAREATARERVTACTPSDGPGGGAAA
Assay [5] addresses Mu-type opioid receptor (Homo sapiens) (UniProt P35372). Briefly: Intrinsic activity at human mu opioid receptor expressed in CHO cell membrane assessed as increase in [35S]GTPgammaS binding at 10 uM after 1 hr by scintillation counting method. In kind it is functional, cell membranes.
For assay [6], the system named is CHO. The assay is described as follows: Selectivity ratio of Ke for human mu opioid receptor expressed in CHO cell membrane to Ke for human kappa opioid receptor expressed in CHO cell membrane. It is filed as cell-based.
Assay [7] deals with Delta-type opioid receptor (Homo sapiens) (UniProt P41143). Briefly: Antagonist activity at human delta opioid receptor expressed in CHO cell membrane assessed as inhibition of DPDPE-induced [35S]GTPgammaS binding after 1 hr by scintillation counting method. It is filed as functional, cell membranes. The gist of the method: as §1
Assay [8] deals with Mu-type opioid receptor (Homo sapiens) (UniProt P35372). The assay is described as follows: Antagonist activity at human mu opioid receptor expressed in CHO cell membrane assessed as inhibition of DAMGO-induced [35S]GTPgammaS binding after 1 hr by scintillation counting method. It is filed as functional, cell membranes. The procedure, abridged: as §1
Chain of Mu-type opioid receptor (Homo sapiens) (P35372 whole entry): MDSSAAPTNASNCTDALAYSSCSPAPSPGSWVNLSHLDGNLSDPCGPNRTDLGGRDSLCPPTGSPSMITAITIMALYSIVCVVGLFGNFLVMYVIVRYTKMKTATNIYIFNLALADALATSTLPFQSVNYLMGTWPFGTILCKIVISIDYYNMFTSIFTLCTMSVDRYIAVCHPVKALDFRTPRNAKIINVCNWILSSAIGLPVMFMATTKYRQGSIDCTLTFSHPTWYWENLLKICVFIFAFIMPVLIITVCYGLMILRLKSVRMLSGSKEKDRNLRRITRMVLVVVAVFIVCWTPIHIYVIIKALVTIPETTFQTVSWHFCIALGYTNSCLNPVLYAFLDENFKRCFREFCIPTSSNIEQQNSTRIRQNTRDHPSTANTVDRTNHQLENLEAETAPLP

Chain of Kappa-type opioid receptor (Homo sapiens) (P41145 whole entry): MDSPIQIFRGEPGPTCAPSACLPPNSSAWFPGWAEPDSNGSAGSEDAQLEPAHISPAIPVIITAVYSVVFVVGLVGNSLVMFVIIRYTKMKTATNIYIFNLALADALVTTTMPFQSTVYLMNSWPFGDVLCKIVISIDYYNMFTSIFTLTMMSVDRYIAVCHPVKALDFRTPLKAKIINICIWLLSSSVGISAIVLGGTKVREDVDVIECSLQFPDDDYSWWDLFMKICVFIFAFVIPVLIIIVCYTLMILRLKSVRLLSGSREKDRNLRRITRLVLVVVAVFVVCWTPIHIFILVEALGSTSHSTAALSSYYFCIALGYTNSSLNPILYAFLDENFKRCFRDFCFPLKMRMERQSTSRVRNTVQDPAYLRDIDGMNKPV

Consider `CC(C)[C@@H](CN1CCC(c2cccnc2)CC1)NC(=O)[C@H]1Cc2ccc(O)cc2CN1`, for which the Ratio Ke was determined as 2240 with CHO [1] and 89 in the assay on CHO [6]. In addition, the Ke in assay [2] came out at 0.51 nM. Moreover, the Intrinsic activity result in assay [3], in assay [4] and in assay [5] was “inactive” throughout.
For the compound `CC(C)[C@@H](CN1CCC(c2ccncc2)CC1)NC(=O)[C@H]1Cc2ccc(O)cc2CN1`, the Ratio Ke in the assay on CHO [1] is 1350; with CHO [6] it was 112. Moreover, the Ke in assay [2] is 0.51 nM. The Intrinsic activity result in assay [3], in assay [4] and in assay [5] was “inactive” each time.
Turning to `CC(C)[C@@H](CN1CCC(C)(c2ccncc2)CC1)NC(=O)[C@H]1Cc2ccc(O)cc2CN1`, the Ratio Ke in the assay on CHO [1] worked out at 1430; in the assay with CHO [6], 88. In assay [2], the Ke was determined as 1.75 nM. The Intrinsic activity result in assay [3], in assay [4] and in assay [5] was “inactive” each time.
As to `CC(C)[C@@H](CN1CCC(c2ccccc2)CC1)NC(=O)[C@H]1Cc2ccc(O)cc2CN1`, the Ratio Ke in the assay on CHO [1] came to 5510; in the assay on CHO [6], 77.
For `CC(C)[C@@H](CN1CCC(c2ccccn2)CC1)NC(=O)[C@H]1Cc2ccc(O)cc2CN1`, the Ratio Ke in the assay on CHO [1] turned out to be 1370; in the assay on CHO [6], 33. The Ke in assay [2] came out at 0.43 nM. For the same compound, the Intrinsic activity result in assay [3], in assay [4] and in assay [5] was “inactive” in each case.
On to `CC(C)[C@@H](CN1CCC(C)(c2cccnc2)CC1)NC(=O)[C@H]1Cc2ccc(O)cc2CN1`, for which the Ratio Ke was above 16700 in the assay on CHO [1] and 273 with CHO [6]. Moreover, the Ke in assay [2] was found to be 0.18 nM. Besides, the Intrinsic activity entry in assay [3], in assay [4] and in assay [5] was “inactive” in each case.
Regarding `CC(C)[C@@H](CN1CCC(c2ccsc2)CC1)NC(=O)[C@H]1Cc2ccc(O)cc2CN1`, the Ratio Ke in the assay on CHO [1] amounted to 983; in the assay with CHO [6], 33. Moreover, the figures for the Ke in assay [7], in assay [2] and in assay [8] were 118 nM, 0.12 nM and 3.93 nM, respectively. Besides, the Intrinsic activity result in assay [3], in assay [4] and in assay [5] was “inactive” each time.
